According to article PMC5816979 (Biochemistry, 2017):

Experiments:
Format in all cases: binding
[1] = molecular target: T1, P450cam (cytochrome P450cam), WT (Pseudomonas putida, UniProt P00183, C335A/Y97F); experiment: constant-volume visible difference spectrophotometric titration
T1 sequence (P00183 2-415 Y97F/C335A): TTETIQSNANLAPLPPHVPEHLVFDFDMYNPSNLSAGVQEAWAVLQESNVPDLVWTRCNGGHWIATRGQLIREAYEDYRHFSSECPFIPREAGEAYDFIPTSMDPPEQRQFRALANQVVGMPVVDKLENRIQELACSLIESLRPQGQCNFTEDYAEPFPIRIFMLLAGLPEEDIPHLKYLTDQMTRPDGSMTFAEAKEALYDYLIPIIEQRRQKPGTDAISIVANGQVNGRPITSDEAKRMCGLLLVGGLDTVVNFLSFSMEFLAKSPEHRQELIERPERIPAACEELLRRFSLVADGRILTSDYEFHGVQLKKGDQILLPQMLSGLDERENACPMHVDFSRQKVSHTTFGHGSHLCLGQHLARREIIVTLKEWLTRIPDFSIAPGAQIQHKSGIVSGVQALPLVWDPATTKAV
In short: (§1)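 Substrate-bound protein solution was exchanged into substrate-free solution at the same protein concentration, and visible difference spectra were recorded. KD was obtained by fitting to a single-site binding model. This method applied to the camphor-analogue test compounds.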

[2] = molecular target: T2, P450cam (cytochrome P450cam), WT (Pseudomonas putida, UniProt P00183, C335A); experiment: as above
T2 sequence (P00183 2-415 C335A): T1 sequence (P00183 2-415 Y97F/C335A)
In short: as §1

[3] = molecular target: T2, P450cam (cytochrome P450cam), WT; experiment: visible spectrophotometric titration
[4] = molecular target: T1, P450cam (cytochrome P450cam), WT; experiment: visible spectrophotometric titration

SMILES	Kd [1] [µM]	Kd [2] [µM]	Kd [3] [µM]	Kd [4] [µM]
CC1(C)C2CCC1(C)C(O)C2 (racemic) [isoborneol]	1.2 ± 0.3	10.9 ± 3.4	–	–
CC12CCC(CC1)C2(C)C [camphane]	10.7 ± 3.3	18.7 ± 2.5	–	–
CC1(C)[C@@H]2CC[C@@]1(C)C(=O)C2 [d-camphor]	–	–	1.8 ± 0.8	3.5 ± 0.6
